Source: PubChem (several laboratories)
Rows were chosen to be rich in hits. Some 1.1% of all compounds tested hit in one or more screens of this group.
thrombin 1536 = human alpha-thrombin inhibitors, primary screen, counter-screen for coagulation protease inhibitor project, biochemical, 1536-well, fluorogenic AMC substrate; Boc-VPR-AMC fluorogenic substrate cleavage; inhibition, % at 5 µM; Prothrombin (Homo sapiens), P00734; 220,000 compounds, 0.26% hits;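 active = inhibition at or above 40%; inactive = inhibition below 40%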;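 note: 0% = enzyme with no compound and 100% = wells without enzyme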
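Test system: human alpha-thrombin; medium: pH 7.5 Tris-saline with Tween 20; times: reaction at room temperature; signal: AMC fluorescence at 355 nm excitation and 460 nm emission; also added: Boc-VPR-AMC substrate, 15 µM final; dosing: one concentration per compound, 5 µM, with 0.2% DMSO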
KLK5 inh = human KLK5 protease inhibitors, primary screen, biochemical, 1536-well; Kallikrein-5 (Homo sapiens), Q9Y337; recombinant hK5, fluorogenic AMC substrate cleavage; inhibition, % at 5 µM; 210,000 compounds, 0.59% hits; AID 873, 2007;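 active = inhibition of 40% or more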;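 note: 0% = enzyme controls without compound and 100% = no-enzyme blanks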
Target sequence (Q9Y337 67-293 limits assumed): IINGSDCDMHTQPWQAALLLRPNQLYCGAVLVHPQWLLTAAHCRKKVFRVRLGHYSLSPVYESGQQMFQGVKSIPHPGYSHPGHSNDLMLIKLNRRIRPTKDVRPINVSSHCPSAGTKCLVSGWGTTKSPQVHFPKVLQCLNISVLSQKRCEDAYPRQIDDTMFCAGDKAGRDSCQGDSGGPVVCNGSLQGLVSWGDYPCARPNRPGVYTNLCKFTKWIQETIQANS
FXIa inh = human FXIa protease inhibitors, primary screen, biochemical, 1536-well. Coagulation factor XI (Homo sapiens), P03951. purified FXIa, Boc-Glu-Ala-Arg-AMC fluorogenic substrate. inhibition, % at 5 µM. 220,000 compounds, 0.14% hits. AID 798, 2007;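 active = inhibition of at least 40%; inactive = inhibition below 40%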;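 note: fluorescence of freed AMC excited at 355 nm; 0% = enzyme without compound and 100% = no enzyme blank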
Calb biofilm kill = clotrimazole potentiators killing C. albicans biofilm, primary screen, 4-compound mixtures | C. albicans biofilm persisters + clotrimazole, fluorescence viability; primary screen in compound mixtures of four per well | 120,000 compounds, 0.02% hits | AID 1242, 2008 | inhibition, % at 7.6 µM;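 active = inhibition above 30.3% in the primary screen of four-compound pools, then above 30% when the compound was retested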;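 note: compounds exposed to preformed 24 h biofilms for 48 h; 0% = untreated biofilm control and 100% = clotrimazole plus chlorhexidine kill blank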
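System: C. albicans CAF4-2 wild-type biofilms; Medium: RPMI/MOPS medium, pH 7.0; Reagent: Clotrimazole, 50 µg/mL; Times: biofilm formation 24 h, compound exposure 48 h, 37 °C; Detection: 2-h Alamar Blue fluorescence, 535/590 nm excitation/emission; Evaluation: percent inhibition of biofilm viability.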
Furin inhibitor = human furin inhibitors, primary screen, biochemical, fluorescence intensity. P09958. purified furin, fluorogenic substrate cleavage. inhibition, % at 20 µM or 30 µM. 220,000 compounds, 0.061% hits; in the data active = inhibition above about 25%
FXIIa inh = human FXIIa protease inhibitors, primary screen, biochemical, 1536-well; purified FXIIa, Boc-QGR-AMC fluorogenic substrate, 2 h; inhibition, % at 5 µM; 220,000 compounds, 0.3% hits; AID 800, 2007; Coagulation factor XII (Homo sapiens), P00748; in the data active = inhibition above about 40%;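 note: 0% = enzyme with no compound and 100% = blank without enzyme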
* marks the source's active call; other numbers are inactive results.

What do the screens show for `Nc1nc(-c2ccco2)nn1C(=O)CCc1ccccc1`?
thrombin 1536: 93*; KLK5 inh: -11; FXIa inh: 0; Furin inhibitor: -3; FXIIa inh: 19

How did Cc1ccccc1Oc1ncnc2oc(-c3ccccc3)cc12 do in these assays?
thrombin 1536: 34; KLK5 inh: 59*; FXIa inh: 7; Furin inhibitor: -4; FXIIa inh: 22

Results for Cc1ccccc1NNC(=O)C(=O)NNc1ccccc1C ?
thrombin 1536: 18; KLK5 inh: 50*; FXIa inh: 16; Calb biofilm kill: 7; Furin inhibitor: -7; FXIIa inh: 34

How did Cc1c(NC(=O)c2ccc(Br)o2)cccc1C(=O)O do in these assays?
thrombin 1536: 1; KLK5 inh: 6; FXIa inh: 19; Furin inhibitor: -16; FXIIa inh: 45*

How did COc1cc(/C=C/C(=O)OCC(=O)NC(=O)NC(C)C)ccc1OCC#N do in these assays?
thrombin 1536: -4; KLK5 inh: -14; FXIa inh: 8; Calb biofilm kill: 7; Furin inhibitor: -7; FXIIa inh: 15

How did CC1CCc2c(sc(NC(=O)C3CCCO3)c2C#N)C1 (centres undefined) do in these assays?
thrombin 1536: -2; KLK5 inh: 7; FXIa inh: 8; Calb biofilm kill: 10; Furin inhibitor: -23; FXIIa inh: 2

What do the screens show for `O=[N+]([O-])c1nn(-c2ccccc2)[n+]([O-])c1N1CCN(c2ccccc2F)CC1`?
thrombin 1536: 3; KLK5 inh: 4; FXIa inh: -3; Calb biofilm kill: 21; Furin inhibitor: -15; FXIIa inh: 6

How did CC(=O)c1[nH]c(C)c(C(C)=O)c1C do in these assays?
thrombin 1536: 8; KLK5 inh: 47*; FXIa inh: 3; Furin inhibitor: -11; FXIIa inh: 30

Results for COc1ccc(/C=C/S(=O)(=O)NCc2ccccc2)cc1OC ?
thrombin 1536: -17; KLK5 inh: -2; FXIa inh: -5; Calb biofilm kill: 11; Furin inhibitor: -5; FXIIa inh: 9

How did COc1ccc(CSc2n[nH]c(C)n2)cc1[N+](=O)[O-] do in these assays?
thrombin 1536: 24; KLK5 inh: 48*; FXIa inh: -3; Calb biofilm kill: 12; Furin inhibitor: -17; FXIIa inh: 11

Results for CCOC(=O)CSc1snnc1-c1ccccc1 ?
thrombin 1536: -5; KLK5 inh: -15; FXIa inh: -9; Furin inhibitor: -8; FXIIa inh: 58*

How did COc1ccc(-n2c(-c3ccc(Br)cc3)c[n+]3c2CCc2ccccc2-3)cc1 do in these assays?
thrombin 1536: 0; KLK5 inh: -6; FXIa inh: -2; Calb biofilm kill: 25; Furin inhibitor: -15; FXIIa inh: 5

Results for CCOC(=O)CSc1nnc(-c2ccco2)n1-c1ccc(C)cc1 ?
thrombin 1536: 29; KLK5 inh: 45*; FXIa inh: 1; Furin inhibitor: -30; FXIIa inh: 2

What do the screens show for `COC(=O)c1sc(N2C(=O)C(O)=C(C(=O)c3ccc(C)o3)C2c2ccc(F)cc2)nc1C` (centres undefined)?
thrombin 1536: 20; KLK5 inh: 51*; FXIa inh: 23; Furin inhibitor: -12; FXIIa inh: 6

Results for CSCC[C@@H](C(=O)O)N1Cc2ccccc2C1=O ?
thrombin 1536: -5; KLK5 inh: 1; FXIa inh: 1; Furin inhibitor: -13; FXIIa inh: 10

What do the screens show for `CCN(CC)S(=O)(=O)c1ccc(N2CCOCC2)c(NC(=O)C2CCCO2)c1` (centres undefined)?
thrombin 1536: 3; KLK5 inh: 4; FXIa inh: 3; Calb biofilm kill: 16; Furin inhibitor: -22; FXIIa inh: 12

What do the screens show for `Nc1nc(CN2CCCCC2)cs1`?
thrombin 1536: 104*; KLK5 inh: 62*; FXIa inh: -1; Furin inhibitor: -23; FXIIa inh: -3

How did CCOC(=O)c1c(C)[nH]c(C(=O)CC(=O)OC)c1C do in these assays?
thrombin 1536: -6; KLK5 inh: 1; FXIa inh: -1; Calb biofilm kill: 59; Furin inhibitor: -26; FXIIa inh: 11

What do the screens show for `CCOC(=O)C1(Cc2cccc(F)c2)CCN(C(=O)c2cnc(C)cn2)CC1`?
thrombin 1536: 0; KLK5 inh: -9; FXIa inh: -5; Calb biofilm kill: 6; Furin inhibitor: -15; FXIIa inh: 4

What do the screens show for `CCOc1ccc(NC(=O)CC2SC(=O)N(c3ccccc3)C2=O)cc1` (centres undefined)?
thrombin 1536: 0; KLK5 inh: 2; FXIa inh: 0; Calb biofilm kill: 56; Furin inhibitor: -31; FXIIa inh: 12

What do the screens show for `O=c1oc(-c2ccc(Br)o2)nc2ccccc12`?
thrombin 1536: 10; KLK5 inh: 39; FXIa inh: 27; Furin inhibitor: -1; FXIIa inh: 46*

How did O=C1CCCC/C1=C/NCc1ccc(F)cc1 do in these assays?
thrombin 1536: 1; KLK5 inh: -3; FXIa inh: -4; Calb biofilm kill: 12; Furin inhibitor: -8; FXIIa inh: 4

What do the screens show for `COc1cc(/C=C/C(=O)OCC(=O)NC(=O)NC(C)C)cc(S(=O)(=O)N2CCc3ccccc32)c1OC`?
thrombin 1536: 0; KLK5 inh: -19; FXIa inh: 0; Calb biofilm kill: 6; Furin inhibitor: -18; FXIIa inh: 6

How did CC1(C)SC[C@H](C(=O)Nc2cccc(Cl)c2)N1C=O do in these assays?
thrombin 1536: -7; KLK5 inh: -2; FXIa inh: -5; Calb biofilm kill: 2; Furin inhibitor: -9; FXIIa inh: -4

Results for c1ccc(Nc2cccc(Nc3ccccc3)c2)cc1 ?
thrombin 1536: 14; KLK5 inh: 48*; FXIa inh: 10; Calb biofilm kill: 16; Furin inhibitor: -10; FXIIa inh: 17

How did O=C(NC1CCSC1=O)c1ccccc1 (centres undefined) do in these assays?
thrombin 1536: -5; KLK5 inh: -15; FXIa inh: -6; Furin inhibitor: -21; FXIIa inh: 6

What do the screens show for `CCC1=NN(C(=O)Cc2ccc([N+](=O)[O-])cc2)C(O)(C(F)(F)F)C1` (centres undefined)?
thrombin 1536: 22; KLK5 inh: 25; FXIa inh: 28; Calb biofilm kill: 10; Furin inhibitor: -4; FXIIa inh: 56*
